Data on one compound can be found in ChEMBL document CHEMBL4808178 (J Med Chem, 2021).

The structures appear in SMILES notation. Active and inactive are the calls of the source. No cut-off for these calls is given here.

The target in data set [1] is Dual specificity protein kinase CLK2 (Homo sapiens, UniProt P49760). The data set can be described thus: Inhibition of human CLK2 incubated for 2 hrs.
Data set [2] addresses Serine/threonine-protein kinase PLK1 (Homo sapiens) (UniProt P53350). Briefly: Inhibition of PLK1 (unknown origin) assessed as residual activity at 1 uM relative to control. The essentials: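 Commercial profiling service against a 208-kinase panel; single concentration 1 μmol/L; residual kinase activity expressed relative to control.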
In data set [3] the test system is HCT-116. Briefly: Inhibition of cell stemness in human HCT116 cells assessed as inhibition of CD44+/CD133+ expression at 20 uM after 24 hrs by flow cytometry analysis. It counts as functional. The essentials:
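ALDH⁺ HCT-116 subpopulation sorted by flow cytometry; 2 × 10⁵ cells/well seeded overnight at 37 °C, 5% CO₂; treated 20 μM for 24 h (vehicle DMSO); stained with PE anti-CD133 and FITC anti-CD44 30 min; CD44⁺/CD133⁺ read by flow cytometry.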

Data set [4] has as its system HCT-116. Briefly: Inhibition of cell stemness in human HCT116 cells assessed as reduction in SOX2 mRNA transcription levels at 20 uM after 24 hrs by RT-qPCR analysis. In kind it is functional, cell-based. Summed up: (§1)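 Sorted ALDH⁺ HCT-116 cells treated 24 h; TRIZOL RNA, one-step RT-qPCR (RT 10 min 55 °C; 95 °C 1 min; 39 cycles 95 °C 10 s/60 °C 30 s) with melting-curve check; β-actin reference; fold change by 2^−ΔΔCt; t test, mean ± SD, n = 3.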
Background: Quantitative PCR measures a nucleic acid by following its amplification.

The test system of data set [5] is HCT-116. Briefly: Inhibition of cell stemness in human HCT116 cells assessed as reduction in Nanog mRNA transcription levels at 20 uM after 24 hrs by RT-qPCR analysis. It counts as functional, cell-based. The essentials: as §1
Data set [6] has as its system HCT-116. Briefly: Effect on Wnt/beta-Catenin signaling in human HCT116 cells assessed as reduction in c-Myc mRNA level at 20 uM after 24 hrs by RT-qPCR analysis. It counts as functional, cell-based. The essentials: (§2)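 HCT-116 cells treated 24 h; total RNA by TRIZOL, one-step RT-qPCR: 55 °C 10 min, 95 °C 1 min, then 39 cycles of 95 °C 10 s and 60 °C 30 s, with melting-curve and no-template controls. β-Actin as internal standard; relative expression by 2^−ΔΔCt, mean ± SD (n = 3).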

For data set [7], the system named is HCT-116. The data set can be described thus: Effect on Wnt/beta-Catenin signaling in human HCT116 cells assessed as reduction in MMP7 mRNA level at 20 uM after 24 hrs by RT-qPCR analysis. It counts as functional, cell-based. Summed up:
as §2

For data set [8], the system named is HCT-116. Briefly: Effect on Wnt/beta-Catenin signaling in human HCT116 cells assessed as downregulation of beta-catenin protein level at 5 to 20 uM after 24 hrs by Western blotting analysis. In kind it is functional, cell-based. The following applies: dose 5-20 µM. Summed up:
(§3)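 HCT-116 cells at 2 × 10⁵ cells/mL in DMEM/10% FBS, grown 12 h at 37 °C, then treated 24 h (vehicle DMSO). Lysates quantified by BCA, run on 10% SDS-PAGE, PVDF transfer, blocked in 5% milk/TBST, primary antibodies 4 °C overnight, HRP secondary 2 h, chemiluminescent detection; normalized to β-actin, n = 3.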

The test system of data set [9] is HCT-116. Briefly: Induction of apoptosis in human HCT116 cells assessed as viable cells at 5 uM after 24 hrs by annexin V-FITC/propidium iodide staining based flow cytometry (reference value: 88.3%). The following applies: read-out: Activity. It counts as functional. Background: A flow cytometer gives signals particle by particle.
For data set [10], the system named is HCT-116. The data set can be described thus: Induction of apoptosis in human HCT116 cells assessed as early apoptotic cells at 5 uM after 24 hrs by annexin V-FITC/propidium iodide staining based flow cytometry (reference value: 1%). It counts as functional.
For data set [11], the system named is HCT-116. The data set can be described thus: Induction of apoptosis in human HCT116 cells assessed as early apoptotic cells at 20 uM after 24 hrs by annexin V-FITC/propidium iodide staining based flow cytometry (reference value: 1%). In kind it is functional.
The subject of data set [12] is HCT-116. Briefly: Induction of apoptosis in human HCT116 cells assessed as necrotic cells at 20 uM after 24 hrs by annexin V-FITC/propidium iodide staining based flow cytometry (reference value: 5.6%). It counts as functional.
Data set [13] has as its system HCT-116. Briefly: Induction of cell cycle arrest in human HCT116 cells assessed as accumulation at G2/M phase at 20 uM after 24 hrs by propidium iodide-staining based flow cytometry (reference value: 14.67%). In kind it is functional.
The test system of data set [14] is HCT-116. Briefly: Induction of apoptosis in human HCT116 cells assessed as down regulation of pro-caspase 9 level at 20 uM incubated for 24 hrs by Western blot analysis. It counts as functional, cell-based. The essentials: as §3
For data set [15], the system named is HCT-116. Briefly: Induction of apoptosis in human HCT116 cells assessed as down regulation of total PARP at 20 uM incubated for 24 hrs by Western blot analysis. It counts as functional, cell-based. Summed up: as §3
Background: In western blotting, separated proteins are transferred to a membrane and probed.

The nature of data set [16]: Tmax in Sprague-Dawley rat at 25 mg/kg, po measured up to 48 hrs by LC-MS/MS analysis. In kind it is ADME, organism-based. The following applies: in vivo. Summed up: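 Overnight-fasted male SD rats (250−270 g, n = 3/group), single oral 25 mg/kg in 5% CMC-Na (reference sodium salt in phosphate buffer); plasma at 0.25–48 h (12 timepoints), stored −40 °C; LC−MS/MS with internal-standard calibration 3–3000 ng/mL; parameters fitted by model.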

Data set [17] is described as follows: Cmax in Sprague-Dawley rat at 25 mg/kg, po measured up to 48 hrs by LC-MS/MS analysis. In kind it is ADME, organism-based. More on the design: route oral, dose 25 mg/kg, time <=48. The following applies: in vivo. The essentials:
(§4)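 Overnight-fasted male SD rats (about 250−270 g), three per group, single oral 25 mg/kg; test compound suspended in 5% CMC-Na, control as sodium salt in phosphate buffer. Blood sampled 0.25–48 h, plasma by centrifugation, stored −40 °C, quantified by LC−MS/MS against plasma standard curve (3–3000 ng/mL) with internal standard; model-fitted PK parameters.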

Data set [18] is described as follows: Half life in Sprague-Dawley rat at 25 mg/kg, po measured up to 48 hrs by LC-MS/MS analysis. The following applies: in vivo. It counts as ADME, organism-based. Summed up: as §4
The test system of data set [19] is HCT-116. Briefly: Antitumor activity against human HCT116 cells xenografted in BALB/c athymic nude mouse assessed as tumor growth inhibition at 60 mg/kg, po administered twice daily for 4 weeks and measured every 3 days. In kind it is functional. The following applies: HCT-116, po, 672 h, read-out: TGI. Summed up:
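Male BALB/c athymic nude mice, 5 weeks old, 16−18 g, given 0.2 mL of 5 × 10⁷ cells/mL HCT-116 in right armpit. At about 100 mm³, randomized to groups of five; intragastric dosing twice daily for 4 weeks. Tumor volume and body weight every 3 days; tumors weighed after sacrifice; organs HE-stained.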

Data set [20] in a line: Toxicity in BALB/c mouse xenografted with human HCT116 cells assessed as change in body weight at 60 to 90 mg/kg, po administered twice daily for 4 weeks and measured every 3 days. In kind it is organism-based, HCT-116. The following applies: in vivo, 672 h, dose 60-90 mg/kg. The essentials: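 Male 5-week BALB/c nude mice (16−18 g), 0.2 mL of 5 × 10⁷ cells/mL HCT-116 injected into right armpit; at ~100 mm³ randomized, 5/group; intragastric 60 or 90 mg/kg twice daily for 4 weeks; tumor volume and body weight every 3 days; after sacrifice heart, liver, spleen, lung, kidney HE-stained.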

Dual specificity protein kinase CLK2, sequence (P49760 whole entry): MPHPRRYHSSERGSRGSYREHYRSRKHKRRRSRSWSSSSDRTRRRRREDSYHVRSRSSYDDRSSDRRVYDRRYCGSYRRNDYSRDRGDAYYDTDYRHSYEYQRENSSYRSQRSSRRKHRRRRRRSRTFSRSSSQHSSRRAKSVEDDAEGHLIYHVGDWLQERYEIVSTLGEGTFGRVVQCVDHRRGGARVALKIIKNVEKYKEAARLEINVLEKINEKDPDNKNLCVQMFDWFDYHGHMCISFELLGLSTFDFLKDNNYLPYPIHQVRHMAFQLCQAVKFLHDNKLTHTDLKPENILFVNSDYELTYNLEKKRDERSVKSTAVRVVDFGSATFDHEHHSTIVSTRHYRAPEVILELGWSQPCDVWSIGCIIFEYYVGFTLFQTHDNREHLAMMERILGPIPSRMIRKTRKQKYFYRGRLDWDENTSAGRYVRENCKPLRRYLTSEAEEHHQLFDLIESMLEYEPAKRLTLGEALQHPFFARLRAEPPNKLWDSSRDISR
Serine/threonine-protein kinase PLK1 (Homo sapiens), sequence (P53350 whole entry): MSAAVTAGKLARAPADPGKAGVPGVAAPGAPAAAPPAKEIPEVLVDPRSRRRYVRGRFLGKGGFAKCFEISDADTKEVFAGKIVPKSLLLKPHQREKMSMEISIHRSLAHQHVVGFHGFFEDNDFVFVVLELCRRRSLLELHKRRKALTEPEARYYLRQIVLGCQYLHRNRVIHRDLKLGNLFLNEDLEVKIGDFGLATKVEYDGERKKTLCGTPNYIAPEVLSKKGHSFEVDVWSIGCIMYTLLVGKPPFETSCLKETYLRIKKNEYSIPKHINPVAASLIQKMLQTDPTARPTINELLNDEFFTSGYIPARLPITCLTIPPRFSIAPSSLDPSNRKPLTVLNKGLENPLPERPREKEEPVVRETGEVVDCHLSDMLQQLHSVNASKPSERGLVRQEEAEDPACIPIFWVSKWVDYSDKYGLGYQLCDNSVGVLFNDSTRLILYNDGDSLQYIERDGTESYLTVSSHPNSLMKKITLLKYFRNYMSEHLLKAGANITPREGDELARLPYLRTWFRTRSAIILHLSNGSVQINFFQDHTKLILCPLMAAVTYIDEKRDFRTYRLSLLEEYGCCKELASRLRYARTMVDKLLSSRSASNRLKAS

As to `O=C(NCCO)c1ccc2c(c1)nc(Nc1cccc(Cl)c1)c1ccncc12`, the IC50 in data set [1] came out at 32.7 nM. Besides, the Activity was 40.5% in data set [2]; 18% in data set [10]; 22.5% in data set [11]; 8.7% in [12]; 22.72% in data set [13]; “Non-Toxic” in data set [20]. The inhibition at 20 µM in data set [3] was 84%. The inhibition result in data set [4] and in data set [5] was “Active” in each case. Moreover, the outcome in data set [6], in data set [7], in data set [8], in [14] and in data set [15] was Active. The viability at 5 µM in data set [9] was 60.7%. For the same compound, the Tmax in data set [16] came out at 2.33 h. Further, in [17], the Cmax was found to be 7020 ng/mL. The same compound had a half-life in [18] of 6.67 h. Further, the inhibition in vivo at 60 mg/kg in data set [19] came out at 59%.

A word on the IC50: it is the point on the concentration scale where inhibition reaches its midpoint. High values mean lower potency, low ones higher potency. Usually inhibition stands for the relative decrease from the control value, in per cent. What is called Tmax is the time at which the peak concentration occurs. Broadly, the Cmax is the highest concentration seen after dosing. As usually defined, the half-life is how long it takes for the measured level to halve. A low value points to rapid decline.
